Measurements reported in the M2OR odorant receptor database.
Substitutions are numbered along the chain they refer to.

How the values were obtained:
Conditions in all cases: stereoisomer not certain
[1] = biological target: T1, OR11H12 (Homo sapiens) (UniProt B2RN74)
T1 sequence (whole entry): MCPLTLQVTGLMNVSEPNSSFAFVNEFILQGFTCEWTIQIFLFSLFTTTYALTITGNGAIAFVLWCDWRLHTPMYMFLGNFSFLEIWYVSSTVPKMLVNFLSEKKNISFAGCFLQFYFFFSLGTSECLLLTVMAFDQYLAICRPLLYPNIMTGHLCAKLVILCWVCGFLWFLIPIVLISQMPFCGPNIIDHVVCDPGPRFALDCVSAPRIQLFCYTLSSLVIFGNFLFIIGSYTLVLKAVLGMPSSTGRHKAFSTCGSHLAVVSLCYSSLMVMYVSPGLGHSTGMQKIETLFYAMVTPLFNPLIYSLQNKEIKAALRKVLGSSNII
Outline: (§1)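 Assay methods differ from source to source, frequently being transient luciferase assays in mammalian cell lines. For each receptor–molecule pair, the label responsive (active) applies when the original authors judged the measured signal statistically different from baseline, and non-responsive (inactive) applies otherwise.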

[2] = biological target: T2, OR11H2 (Homo sapiens) (UniProt Q8NH07)
T2 sequence (whole entry): T1 sequence (whole entry) with Q7H, T33S, T49I, W68R, C156Y, M181K, R199L, S269P
Outline: as §1

[3] = biological target: T3, OR11H4 (Homo sapiens) (UniProt Q8NGC9)
T3 sequence (whole entry): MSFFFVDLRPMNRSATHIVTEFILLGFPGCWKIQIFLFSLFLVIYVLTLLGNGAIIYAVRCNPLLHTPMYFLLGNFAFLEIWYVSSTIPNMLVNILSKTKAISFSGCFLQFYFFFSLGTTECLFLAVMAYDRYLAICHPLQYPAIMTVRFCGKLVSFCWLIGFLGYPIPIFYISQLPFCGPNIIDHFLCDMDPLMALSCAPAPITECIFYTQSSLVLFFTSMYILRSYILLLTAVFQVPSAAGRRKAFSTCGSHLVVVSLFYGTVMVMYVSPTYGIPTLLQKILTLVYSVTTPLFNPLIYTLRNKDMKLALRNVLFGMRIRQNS
Outline: as §1

[4] = biological target: T4, OR11H6 (Homo sapiens) (UniProt Q8NGC7)
T4 sequence (whole entry): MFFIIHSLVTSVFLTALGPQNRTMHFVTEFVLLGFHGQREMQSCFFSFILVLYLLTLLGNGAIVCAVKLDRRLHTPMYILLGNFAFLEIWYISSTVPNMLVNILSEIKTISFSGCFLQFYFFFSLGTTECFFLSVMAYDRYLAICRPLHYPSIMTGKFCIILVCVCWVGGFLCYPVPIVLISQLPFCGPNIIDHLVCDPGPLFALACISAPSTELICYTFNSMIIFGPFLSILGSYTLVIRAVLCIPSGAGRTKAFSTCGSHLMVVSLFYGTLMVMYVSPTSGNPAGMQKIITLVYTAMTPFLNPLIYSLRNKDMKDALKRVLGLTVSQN
Outline: as §1

[5] = biological target: OR11H7 (Homo sapiens) (UniProt Q8NGC8)
Outline: as §1

[6] = biological target: T5, OR11L1 (Homo sapiens) (UniProt Q8NGX0)
T5 sequence (whole entry): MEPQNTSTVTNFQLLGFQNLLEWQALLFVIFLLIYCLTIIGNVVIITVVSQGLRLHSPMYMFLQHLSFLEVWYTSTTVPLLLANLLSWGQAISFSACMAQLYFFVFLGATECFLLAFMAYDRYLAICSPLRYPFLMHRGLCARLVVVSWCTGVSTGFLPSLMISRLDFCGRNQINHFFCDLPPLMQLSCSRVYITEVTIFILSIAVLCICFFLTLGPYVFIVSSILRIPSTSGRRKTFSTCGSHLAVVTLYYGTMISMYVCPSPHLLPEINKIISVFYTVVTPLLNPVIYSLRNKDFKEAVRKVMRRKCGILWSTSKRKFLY
Outline: as §1

[7] = biological target: OR12D1 (Homo sapiens) (UniProt P0DN82)
Outline: as §1

[8] = biological target: T6, OR12D2 (Homo sapiens) (UniProt P58182)
T6 sequence (whole entry): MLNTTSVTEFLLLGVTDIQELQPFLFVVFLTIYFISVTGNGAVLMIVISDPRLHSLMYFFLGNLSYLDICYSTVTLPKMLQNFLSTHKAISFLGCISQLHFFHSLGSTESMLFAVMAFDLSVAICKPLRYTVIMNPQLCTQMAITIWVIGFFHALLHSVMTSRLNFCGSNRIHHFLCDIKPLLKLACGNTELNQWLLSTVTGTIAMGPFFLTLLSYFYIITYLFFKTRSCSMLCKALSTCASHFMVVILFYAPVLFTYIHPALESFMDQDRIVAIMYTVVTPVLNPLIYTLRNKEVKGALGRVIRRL
Outline: as §1

[9] = biological target: T7, OR12D3 (Homo sapiens) (UniProt Q9UGF7)
T7 sequence (whole entry): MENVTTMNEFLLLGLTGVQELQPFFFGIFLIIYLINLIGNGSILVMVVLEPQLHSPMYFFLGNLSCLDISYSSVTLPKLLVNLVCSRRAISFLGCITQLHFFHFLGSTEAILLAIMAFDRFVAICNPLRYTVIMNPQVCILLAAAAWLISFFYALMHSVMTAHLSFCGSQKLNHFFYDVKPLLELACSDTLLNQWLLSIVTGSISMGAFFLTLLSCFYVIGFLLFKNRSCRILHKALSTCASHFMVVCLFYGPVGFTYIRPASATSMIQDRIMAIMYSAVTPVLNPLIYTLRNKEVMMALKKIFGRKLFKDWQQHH
Outline: as §1

[10] = biological target: T8, OR13A1 (Homo sapiens) (UniProt Q8NGR1)
T8 sequence (whole entry): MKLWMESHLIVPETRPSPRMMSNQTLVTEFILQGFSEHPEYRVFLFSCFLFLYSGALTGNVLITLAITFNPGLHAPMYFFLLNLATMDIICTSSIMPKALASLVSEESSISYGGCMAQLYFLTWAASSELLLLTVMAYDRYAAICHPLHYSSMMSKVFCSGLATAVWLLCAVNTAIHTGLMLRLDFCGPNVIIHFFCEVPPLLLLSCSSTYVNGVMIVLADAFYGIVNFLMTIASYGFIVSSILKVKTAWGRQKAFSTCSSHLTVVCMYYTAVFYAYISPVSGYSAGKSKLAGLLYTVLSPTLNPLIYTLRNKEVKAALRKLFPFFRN
Outline: as §1

[11] = biological target: T9, OR13C2 (Homo sapiens) (UniProt Q8NGS9)
T9 sequence (whole entry): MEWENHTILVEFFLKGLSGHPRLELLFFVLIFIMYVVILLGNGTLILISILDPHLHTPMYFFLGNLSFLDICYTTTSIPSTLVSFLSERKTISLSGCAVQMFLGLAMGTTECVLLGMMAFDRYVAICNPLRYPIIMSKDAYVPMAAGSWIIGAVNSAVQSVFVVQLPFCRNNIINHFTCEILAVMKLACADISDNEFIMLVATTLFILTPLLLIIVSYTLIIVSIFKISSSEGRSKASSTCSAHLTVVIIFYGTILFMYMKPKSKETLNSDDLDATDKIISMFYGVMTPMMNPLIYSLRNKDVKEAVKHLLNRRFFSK
Outline: as §1

[12] = biological target: T10, OR13C3 (Homo sapiens) (UniProt Q8NGS6)
T10 sequence (whole entry): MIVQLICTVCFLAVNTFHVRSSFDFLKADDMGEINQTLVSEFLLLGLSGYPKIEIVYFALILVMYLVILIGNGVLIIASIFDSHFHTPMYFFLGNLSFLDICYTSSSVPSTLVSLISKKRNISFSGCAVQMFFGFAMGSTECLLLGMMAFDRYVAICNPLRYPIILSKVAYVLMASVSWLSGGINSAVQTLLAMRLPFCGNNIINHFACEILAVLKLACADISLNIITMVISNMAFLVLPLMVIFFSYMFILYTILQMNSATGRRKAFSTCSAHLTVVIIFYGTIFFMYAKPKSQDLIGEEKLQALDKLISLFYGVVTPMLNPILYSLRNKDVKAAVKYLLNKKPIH
Outline: as §1

[13] = biological target: T11, OR13C4 (Homo sapiens) (UniProt Q8NGS5)
T11 sequence (whole entry): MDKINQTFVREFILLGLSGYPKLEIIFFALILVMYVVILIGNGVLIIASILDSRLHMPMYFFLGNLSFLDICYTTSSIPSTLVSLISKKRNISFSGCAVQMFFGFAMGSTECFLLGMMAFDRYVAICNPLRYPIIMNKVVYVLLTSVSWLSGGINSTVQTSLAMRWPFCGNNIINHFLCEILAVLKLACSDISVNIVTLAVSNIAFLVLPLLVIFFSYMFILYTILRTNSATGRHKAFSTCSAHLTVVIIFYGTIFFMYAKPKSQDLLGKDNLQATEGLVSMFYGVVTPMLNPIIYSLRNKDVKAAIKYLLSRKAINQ
Outline: as §1

[14] = biological target: T12, OR13C5 (Homo sapiens) (UniProt Q8NGS8)
T12 sequence (whole entry): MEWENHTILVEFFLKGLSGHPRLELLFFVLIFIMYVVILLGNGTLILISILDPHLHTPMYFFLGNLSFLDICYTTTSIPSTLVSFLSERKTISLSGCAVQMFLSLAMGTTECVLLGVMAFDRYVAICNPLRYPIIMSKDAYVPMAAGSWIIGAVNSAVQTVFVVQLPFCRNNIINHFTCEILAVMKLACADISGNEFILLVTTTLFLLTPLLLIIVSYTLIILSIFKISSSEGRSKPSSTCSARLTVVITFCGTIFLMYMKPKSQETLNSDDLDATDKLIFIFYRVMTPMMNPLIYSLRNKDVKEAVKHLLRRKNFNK
Outline: as §1

[15] = biological target: OR13C7 (Homo sapiens) (UniProt P0DN81)
Outline: as §1

[16] = biological target: T13, OR13C8 (Homo sapiens) (UniProt Q8NGS7)
T13 sequence (whole entry): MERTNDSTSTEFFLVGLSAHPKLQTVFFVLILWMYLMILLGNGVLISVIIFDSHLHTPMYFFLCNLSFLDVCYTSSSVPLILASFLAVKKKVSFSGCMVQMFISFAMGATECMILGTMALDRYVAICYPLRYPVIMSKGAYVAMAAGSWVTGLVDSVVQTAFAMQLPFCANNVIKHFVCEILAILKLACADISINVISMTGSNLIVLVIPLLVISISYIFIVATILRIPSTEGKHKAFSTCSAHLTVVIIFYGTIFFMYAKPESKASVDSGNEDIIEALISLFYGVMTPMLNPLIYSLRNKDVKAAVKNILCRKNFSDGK
Outline: as §1

[17] = biological target: T14, OR13C9 (Homo sapiens) (UniProt Q8NGT0)
T14 sequence (whole entry): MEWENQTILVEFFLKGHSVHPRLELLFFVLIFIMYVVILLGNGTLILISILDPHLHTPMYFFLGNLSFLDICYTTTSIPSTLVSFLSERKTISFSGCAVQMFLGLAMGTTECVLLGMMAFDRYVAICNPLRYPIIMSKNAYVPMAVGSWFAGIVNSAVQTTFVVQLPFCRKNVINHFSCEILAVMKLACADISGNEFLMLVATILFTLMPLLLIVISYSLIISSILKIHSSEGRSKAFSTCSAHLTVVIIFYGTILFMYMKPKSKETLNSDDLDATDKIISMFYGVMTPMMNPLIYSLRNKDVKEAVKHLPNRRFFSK
Outline: as §1

[18] = biological target: T15, OR13D1 (Homo sapiens) (UniProt Q8NGV5)
T15 sequence (whole entry): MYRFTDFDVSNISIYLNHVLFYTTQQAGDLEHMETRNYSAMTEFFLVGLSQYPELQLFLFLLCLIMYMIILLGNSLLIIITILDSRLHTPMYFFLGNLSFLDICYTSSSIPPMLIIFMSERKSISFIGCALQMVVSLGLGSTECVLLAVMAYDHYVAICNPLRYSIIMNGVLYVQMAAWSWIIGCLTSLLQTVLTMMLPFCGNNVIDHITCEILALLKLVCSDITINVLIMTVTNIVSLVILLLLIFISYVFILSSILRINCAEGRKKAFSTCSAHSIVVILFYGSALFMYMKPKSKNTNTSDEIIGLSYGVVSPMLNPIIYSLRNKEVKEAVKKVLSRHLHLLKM
Outline: as §1

[19] = biological target: T16, OR13F1 (Homo sapiens) (UniProt Q8NGS4)
T16 sequence (whole entry): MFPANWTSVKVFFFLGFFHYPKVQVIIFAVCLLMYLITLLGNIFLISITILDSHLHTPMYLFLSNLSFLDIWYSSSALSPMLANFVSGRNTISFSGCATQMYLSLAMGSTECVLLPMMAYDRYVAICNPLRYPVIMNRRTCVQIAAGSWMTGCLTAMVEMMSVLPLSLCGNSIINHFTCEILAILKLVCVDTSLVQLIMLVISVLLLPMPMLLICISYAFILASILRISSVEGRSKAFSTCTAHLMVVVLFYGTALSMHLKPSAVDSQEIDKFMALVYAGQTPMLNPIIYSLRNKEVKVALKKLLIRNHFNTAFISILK
Outline: as §1

[20] = biological target: T17, OR13G1 (Homo sapiens) (UniProt Q8NGZ3)
T17 sequence (whole entry): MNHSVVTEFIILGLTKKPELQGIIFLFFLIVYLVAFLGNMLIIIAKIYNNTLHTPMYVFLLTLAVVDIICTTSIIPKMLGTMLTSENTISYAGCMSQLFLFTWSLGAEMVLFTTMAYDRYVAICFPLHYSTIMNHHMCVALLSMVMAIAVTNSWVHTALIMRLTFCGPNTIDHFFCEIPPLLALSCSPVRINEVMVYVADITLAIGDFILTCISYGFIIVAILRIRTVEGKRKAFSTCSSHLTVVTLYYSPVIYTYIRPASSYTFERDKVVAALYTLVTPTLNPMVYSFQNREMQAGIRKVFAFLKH
Outline: as §1

Measured: odorant receptor agonist call

Chain of OR11H7 (Homo sapiens) (Q8NGC8 whole entry): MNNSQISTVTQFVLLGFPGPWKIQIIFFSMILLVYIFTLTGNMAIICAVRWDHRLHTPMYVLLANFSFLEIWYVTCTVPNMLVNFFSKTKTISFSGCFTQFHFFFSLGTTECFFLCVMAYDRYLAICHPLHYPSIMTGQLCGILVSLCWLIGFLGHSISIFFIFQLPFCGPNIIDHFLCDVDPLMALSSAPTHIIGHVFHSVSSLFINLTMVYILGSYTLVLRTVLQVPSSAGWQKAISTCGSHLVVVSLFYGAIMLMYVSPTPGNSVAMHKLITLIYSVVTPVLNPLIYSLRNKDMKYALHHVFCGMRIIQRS
Chain of OR12D1 (Homo sapiens) (P0DN82 as listed by the source): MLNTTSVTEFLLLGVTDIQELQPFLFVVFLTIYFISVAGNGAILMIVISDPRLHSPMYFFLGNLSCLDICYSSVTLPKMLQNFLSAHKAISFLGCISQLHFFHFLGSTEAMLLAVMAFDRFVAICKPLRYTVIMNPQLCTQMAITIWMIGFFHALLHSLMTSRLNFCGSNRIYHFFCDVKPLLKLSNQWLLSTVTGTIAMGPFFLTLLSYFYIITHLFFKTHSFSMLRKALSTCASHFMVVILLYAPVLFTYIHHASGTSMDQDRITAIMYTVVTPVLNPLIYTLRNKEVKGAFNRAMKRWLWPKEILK
Chain of OR13C7 (Homo sapiens) (P0DN81 whole entry): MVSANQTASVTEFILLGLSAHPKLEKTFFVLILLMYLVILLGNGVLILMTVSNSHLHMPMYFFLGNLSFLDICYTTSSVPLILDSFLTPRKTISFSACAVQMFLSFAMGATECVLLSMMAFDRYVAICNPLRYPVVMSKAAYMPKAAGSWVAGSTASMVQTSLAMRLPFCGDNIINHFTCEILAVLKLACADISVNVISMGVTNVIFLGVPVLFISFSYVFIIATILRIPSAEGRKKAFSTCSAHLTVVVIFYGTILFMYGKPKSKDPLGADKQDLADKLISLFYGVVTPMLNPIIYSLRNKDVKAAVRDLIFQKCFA

CC(=O)c1c(C)c([N+](=O)[O-])c(C(C)(C)C)c([N+](=O)[O-])c1C
inactive: all assays above
